Laboratory results as given in ChEMBL document CHEMBL5058577, “EUbOPEN Chemogenomics Library 2 (Multiplex)” (2022).

Tested on: HEK-293T
Experiment: Multiplex assay against HEK293T
Type: toxicity, cell-based
Details: human
How it was run: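 At seeding, live cells were stained with Hoechst33342, BioTracker Green Microtubule Cytoskeleton Dye, MitoTracker Red and Annexin V Alexa Fluor 680. After compound addition they were imaged on a CQ1 microscope at 37°C and 5% CO2, and CellPathfinder machine-learning gating sorted them into Hoechst high-intensity objects or normal cells, with normal cells further split into healthy, pyknosed or fragmented nuclei and pyknosed cells into mitotic or apoptotic. Tubulin, mitochondrial-mass and membrane-permeability phenotypes are given as per cents of cells with healthy nuclei.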

[1] = 12 h, 1 µM, compound concentration 1 uM, replicate 1
[2] = 12 h, 1 µM, compound concentration 1 uM, replicate 2
[3] = 12 h, 10 µM, compound concentration 10 uM, replicate 1
[4] = 12 h, 10 µM, compound concentration 10 uM, replicate 2
[5] = 24 h, 1 µM, compound concentration 1 uM, replicate 1
[6] = 24 h, 1 µM, compound concentration 1 uM, replicate 2
[7] = 24 h, 10 µM, compound concentration 10 uM, replicate 1
[8] = 24 h, 10 µM, compound concentration 10 uM, replicate 2
[9] = 48 h, 1 µM, compound concentration 1 uM, replicate 1
[10] = 48 h, 1 µM, compound concentration 1 uM, replicate 2
[11] = 48 h, 10 µM, compound concentration 10 uM, replicate 1
[12] = 48 h, 10 µM, compound concentration 10 uM, replicate 2

Question: Which results are given for `Cc1cc(=O)n(C)c2cc(N3C(=O)CC[C@H](NS(=O)(=O)CC(C)C)[C@H]3c3ccc(Cl)cc3)ccc12`?
Answer: Population Apoptotic (%) [1]: 43%; Population Fragmented Nuclei (%) [1]: 7%; Population Healthy Nuclei (%) [1]: 83%; Population Hoechst High Intensity Objects (%) [1]: 8%; Population Membrane Permeable-Phenotype (%) [1]: 0%; Population Mitochondria Different-Phenotype (%) [1]: 41%; Population Mitotic Cells (%) [1]: 56%; Population Normal (%) [1]: 91%; Population Pyknosed Nuclei (%) [1]: 8%; Population Tubulin-Different-Phenotype (%) [1]: 32%; Total Cell Count [1]: 454; Population Apoptotic (%) [2]: 63%; Population Fragmented Nuclei (%) [2]: 6%; Population Healthy Nuclei (%) [2]: 78%; Population Hoechst High Intensity Objects (%) [2]: 6%; Population Mitochondria Different-Phenotype (%) [2]: 53%; Population Mitotic Cells (%) [2]: 36%; Population Normal (%) [2]: 93%; Population Pyknosed Nuclei (%) [2]: 14%; Population Tubulin-Different-Phenotype (%) [2]: 14%; Total Cell Count [2]: 265; Population Apoptotic (%) [3]: 47%; Population Fragmented Nuclei (%) [3]: 4%; Population Healthy Nuclei (%) [3]: 70%; Population Hoechst High Intensity Objects (%) [3]: 11%; Population Membrane Permeable-Phenotype (%) [3]: 0%; Population Mitochondria Different-Phenotype (%) [3]: 75%; Population Mitotic Cells (%) [3]: 52%; Population Normal (%) [3]: 88%; Population Pyknosed Nuclei (%) [3]: 24%; Population Tubulin-Different-Phenotype (%) [3]: 81%; Total Cell Count [3]: 368; Population Apoptotic (%) [4]: 50%; Population Fragmented Nuclei (%) [4]: 6%; Population Healthy Nuclei (%) [4]: 66%; Population Hoechst High Intensity Objects (%) [4]: 16%; Population Mitochondria Different-Phenotype (%) [4]: 86%; Population Mitotic Cells (%) [4]: 49%; Population Normal (%) [4]: 83%; Population Pyknosed Nuclei (%) [4]: 27%; Population Tubulin-Different-Phenotype (%) [4]: 66%; Total Cell Count [4]: 331; Population Apoptotic (%) [5]: 33%; Population Fragmented Nuclei (%) [5]: 9%; Population Healthy Nuclei (%) [5]: 81%; Population Hoechst High Intensity Objects (%) [5]: 4%; Population Membrane Permeable-Phenotype (%) [5]: 0%; Population Mitochondria Different-Phenotype (%) [5]: 25%; Population Mitotic Cells (%) [5]: 66%; Population Normal (%) [5]: 95%; Population Pyknosed Nuclei (%) [5]: 9%; Population Tubulin-Different-Phenotype (%) [5]: 19%; Total Cell Count [5]: 646; Population Apoptotic (%) [6]: 36%; Population Fragmented Nuclei (%) [6]: 4%; Population Healthy Nuclei (%) [6]: 82%; Population Hoechst High Intensity Objects (%) [6]: 5%; Population Membrane Permeable-Phenotype (%) [6]: 1%; Population Mitochondria Different-Phenotype (%) [6]: 42%; Population Mitotic Cells (%) [6]: 63%; Population Normal (%) [6]: 94%; Population Pyknosed Nuclei (%) [6]: 13%; Population Tubulin-Different-Phenotype (%) [6]: 17%; Total Cell Count [6]: 327; Population Apoptotic (%) [7]: 34%; Population Fragmented Nuclei (%) [7]: 7%; Population Healthy Nuclei (%) [7]: 72%; Population Hoechst High Intensity Objects (%) [7]: 9%; Population Membrane Permeable-Phenotype (%) [7]: 0%; Population Mitochondria Different-Phenotype (%) [7]: 67%; Population Mitotic Cells (%) [7]: 65%; Population Normal (%) [7]: 90%; Population Pyknosed Nuclei (%) [7]: 19%; Population Tubulin-Different-Phenotype (%) [7]: 67%; Total Cell Count [7]: 419; Population Apoptotic (%) [8]: 76%; Population Fragmented Nuclei (%) [8]: 8%; Population Healthy Nuclei (%) [8]: 67%; Population Hoechst High Intensity Objects (%) [8]: 22%; Population Mitochondria Different-Phenotype (%) [8]: 85%; Population Mitotic Cells (%) [8]: 23%; Population Normal (%) [8]: 77%; Population Pyknosed Nuclei (%) [8]: 23%; Population Tubulin-Different-Phenotype (%) [8]: 71%; Total Cell Count [8]: 328; Population Apoptotic (%) [9]: 25%; Population Fragmented Nuclei (%) [9]: 14%; Population Healthy Nuclei (%) [9]: 78%; Population Hoechst High Intensity Objects (%) [9]: 3%; Population Membrane Permeable-Phenotype (%) [9]: 0%; Population Mitochondria Different-Phenotype (%) [9]: 17%; Population Mitotic Cells (%) [9]: 74%; Population Normal (%) [9]: 96%; Population Pyknosed Nuclei (%) [9]: 6%; Population Tubulin-Different-Phenotype (%) [9]: 15%; Total Cell Count [9]: 985; Population Apoptotic (%) [10]: 31%; Population Fragmented Nuclei (%) [10]: 11%; Population Healthy Nuclei (%) [10]: 79%; Population Hoechst High Intensity Objects (%) [10]: 7%; Population Mitochondria Different-Phenotype (%) [10]: 20%; Population Mitotic Cells (%) [10]: 68%; Population Normal (%) [10]: 92%; Population Pyknosed Nuclei (%) [10]: 9%; Population Tubulin-Different-Phenotype (%) [10]: 17%; Total Cell Count [10]: 454; Population Apoptotic (%) [11]: 56%; Population Fragmented Nuclei (%) [11]: 12%; Population Healthy Nuclei (%) [11]: 77%; Population Hoechst High Intensity Objects (%) [11]: 10%; Population Membrane Permeable-Phenotype (%) [11]: 1%; Population Mitochondria Different-Phenotype (%) [11]: 67%; Population Mitotic Cells (%) [11]: 43%; Population Normal (%) [11]: 89%; Population Pyknosed Nuclei (%) [11]: 10%; Population Tubulin-Different-Phenotype (%) [11]: 58%; Total Cell Count [11]: 548; Population Apoptotic (%) [12]: 66%; Population Healthy Nuclei (%) [12]: 67%; Population Hoechst High Intensity Objects (%) [12]: 19%; Population Membrane Permeable-Phenotype (%) [12]: 0%; Population Mitochondria Different-Phenotype (%) [12]: 76%; Population Mitotic Cells (%) [12]: 33%; Population Normal (%) [12]: 80%; Population Pyknosed Nuclei (%) [12]: 19%; Population Tubulin-Different-Phenotype (%) [12]: 56%; Total Cell Count [12]: 371
